The subject of this series is MDCK. Description: Cytotoxicity against MDCK cells at 50 uM after 40 hrs by CellTiter-Glo assay. Format: cell-based, Canis lupus familiaris. Particulars: dog. In short, it runs like this:
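Single-concentration toxicity screen at 50 μM final on MDCK cells for 40 h, read by CellTiter-Glo. 0.5% DMSO final as negative control. Triplicate experiments, standard deviations shown.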
In general terms: Cellular ATP, detected with luciferase, serves as a proxy for viable cell number.
As for `C=C(C)[C@@H]1CC[C@]2(C(=O)NCCNC(=O)c3cc(O)cc(O)c3)CC[C@]3(C)[C@H](CC[C@@H]4[C@@]5(C)CC[C@H](O)C(C)(C)[C@@H]5CC[C@]43C)[C@@H]12`, the Activity entry was “Toxic”.

With `C=C(C)[C@@H]1CC[C@]2(C(=O)NCCNC(=O)c3ccc(OCc4ccccc4)cc3)CC[C@]3(C)[C@H](CC[C@@H]4[C@@]5(C)CC[C@H](O)C(C)(C)[C@@H]5CC[C@]43C)[C@@H]12`, the Activity result is reported as “Non-Toxic”.

On to `C[C@H]1[C@H](C)CC[C@]2(C(=O)NCCNC(=O)c3ccc(O)cc3O)CC[C@]3(C)C(=CC[C@@H]4[C@@]5(C)CC[C@H](O)C(C)(C)[C@@H]5CC[C@]43C)[C@H]12`, for which the Activity entry is on record as “Toxic”.

Regarding `CC1(C)CC[C@]2(C(=O)NCCNC(=O)c3cc(O)c(O)c(O)c3)CC[C@]3(C)C(=CC[C@@H]4[C@@]5(C)CC[C@H](O)C(C)(C)[C@@H]5CC[C@]43C)[C@@H]2C1`, the Activity result is “Toxic”.

As for `CC1(C)CC[C@]2(C(=O)NCCNC(=O)/C=C/c3ccccc3)CC[C@]3(C)C(=CC[C@@H]4[C@@]5(C)CC[C@H](O)C(C)(C)[C@@H]5CC[C@]43C)[C@@H]2C1`, the Activity entry is “Toxic”.

Consider `CC1(C)CC[C@]2(C(=O)NCCNC(=O)c3ccc(OCc4ccccc4)cc3)[C@H](O)C[C@]3(C)C(=CC[C@@H]4[C@@]5(C)CC[C@H](O)C(C)(C)[C@@H]5CC[C@]43C)[C@@H]2C1`, for which the Activity result is “Non-Toxic”.

As to `C=C(C)[C@@H]1CC[C@]2(C(=O)NCCNC(=O)/C=C/c3ccccc3)CC[C@]3(C)[C@H](CC[C@@H]4[C@@]5(C)CC[C@H](O)C(C)(C)[C@@H]5CC[C@]43C)[C@@H]12`, the Activity result is given as “Non-Toxic”.

Take `CC1(C)CC[C@]2(C(=O)NCCNC(=O)/C=C/c3ccc(O)cc3)CC[C@]3(C)C(=CC[C@@H]4[C@@]5(C)CC[C@H](O)C(C)(C)[C@@H]5CC[C@]43C)[C@@H]2C1`: the Activity entry is “Non-Toxic”.

On to `CC1(C)CC[C@]2(C(=O)NCCNC(=O)c3ccc(O)cc3)CC[C@]3(C)C(=CC[C@@H]4[C@@]5(C)CC[C@H](O)C(C)(C)[C@@H]5CC[C@]43C)[C@@H]2C1`, for which the Activity entry is “Non-Toxic”.

On to `C=C(C)[C@@H]1CC[C@]2(C(=O)NCCNC(=O)c3ccc(O)cc3)CC[C@]3(C)[C@H](CC[C@@H]4[C@@]5(C)CC[C@H](O)C(C)(C)[C@@H]5CC[C@]43C)[C@@H]12`, for which the Activity entry is given as “Toxic”.

Consider `C[C@H]1[C@H](C)CC[C@]2(C(=O)NCCNC(=O)c3ccc(O)cc3)CC[C@]3(C)C(=CC[C@@H]4[C@@]5(C)CC[C@H](O)C(C)(C)[C@@H]5CC[C@]43C)[C@H]12`, for which the Activity entry is listed as “Toxic”.

For the molecule `C[C@H]1[C@H](C)CC[C@]2(C(=O)NCCNC(=O)/C=C/c3ccc(O)cc3)CC[C@]3(C)C(=CC[C@@H]4[C@@]5(C)CC[C@H](O)C(C)(C)[C@@H]5CC[C@]43C)[C@H]12`, the Activity result is listed as “Non-Toxic”.

`C=C(C)[C@@H]1CC[C@]2(C(=O)NCCNC(=O)c3cc(OCc4ccccc4)c(OCc4ccccc4)c(OCc4ccccc4)c3)CC[C@]3(C)[C@H](CC[C@@H]4[C@@]5(C)CC[C@H](O)C(C)(C)[C@@H]5CC[C@]43C)[C@@H]12`: the Activity result is recorded as “Non-Toxic”.

Consider `C=C(C)[C@@H]1CC[C@]2(C(=O)NCCNC(=O)c3cc(OCc4ccccc4)cc(OCc4ccccc4)c3)CC[C@]3(C)[C@H](CC[C@@H]4[C@@]5(C)CC[C@H](O)C(C)(C)[C@@H]5CC[C@]43C)[C@@H]12`, for which the Activity entry is “Non-Toxic”.

On to `C[C@H]1[C@H](C)CC[C@]2(C(=O)NCCNC(=O)c3ccc(OCc4ccccc4)cc3)CC[C@]3(C)C(=CC[C@@H]4[C@@]5(C)CC[C@H](O)C(C)(C)[C@@H]5CC[C@]43C)[C@H]12`, for which the Activity result is “Non-Toxic”.

With `CC1(C)CC[C@]2(C(=O)NCCNC(=O)c3ccc(O)cc3)[C@H](O)C[C@]3(C)C(=CC[C@@H]4[C@@]5(C)CC[C@H](O)C(C)(C)[C@@H]5CC[C@]43C)[C@@H]2C1`, the Activity result is on record as “Toxic”.

Consider `CC1(C)CC[C@]2(C(=O)NCCNC(=O)/C=C/c3ccccc3)[C@H](O)C[C@]3(C)C(=CC[C@@H]4[C@@]5(C)CC[C@H](O)C(C)(C)[C@@H]5CC[C@]43C)[C@@H]2C1`, for which the Activity entry is recorded as “Toxic”.

Turning to `CC1(C)CC[C@]2(C(=O)NCCNC(=O)c3cc(OCc4ccccc4)cc(OCc4ccccc4)c3)CC[C@]3(C)C(=CC[C@@H]4[C@@]5(C)CC[C@H](O)C(C)(C)[C@@H]5CC[C@]43C)[C@@H]2C1`, the Activity result is listed as “Non-Toxic”.

Take `CC1(C)CC[C@]2(C(=O)NCCNC(=O)c3cc(OCc4ccccc4)cc(OCc4ccccc4)c3)[C@H](O)C[C@]3(C)C(=CC[C@@H]4[C@@]5(C)CC[C@H](O)C(C)(C)[C@@H]5CC[C@]43C)[C@@H]2C1`: the Activity entry is reported as “Non-Toxic”.

`C[C@H]1[C@H](C)CC[C@]2(C(=O)NCCNC(=O)c3cc(O)c(O)c(O)c3)CC[C@]3(C)C(=CC[C@@H]4[C@@]5(C)CC[C@H](O)C(C)(C)[C@@H]5CC[C@]43C)[C@H]12`: the Activity entry is reported as “Toxic”.

As for `CC1(C)CC[C@]2(C(=O)NCCNC(=O)c3cc(O)cc(O)c3)CC[C@]3(C)C(=CC[C@@H]4[C@@]5(C)CC[C@H](O)C(C)(C)[C@@H]5CC[C@]43C)[C@@H]2C1`, the Activity result was “Toxic”.

Regarding `C[C@H]1[C@H](C)CC[C@]2(C(=O)NCCNC(=O)c3cc(O)cc(O)c3)CC[C@]3(C)C(=CC[C@@H]4[C@@]5(C)CC[C@H](O)C(C)(C)[C@@H]5CC[C@]43C)[C@H]12`, the Activity entry is on record as “Toxic”.

For the molecule `CC1(C)CC[C@]2(C(=O)NCCNC(=O)c3ccc(O)cc3O)CC[C@]3(C)C(=CC[C@@H]4[C@@]5(C)CC[C@H](O)C(C)(C)[C@@H]5CC[C@]43C)[C@@H]2C1`, the Activity entry was “Toxic”.

Take `CC1(C)CC[C@]2(C(=O)NCCNC(=O)c3cc(O)cc(O)c3)[C@H](O)C[C@]3(C)C(=CC[C@@H]4[C@@]5(C)CC[C@H](O)C(C)(C)[C@@H]5CC[C@]43C)[C@@H]2C1`: the Activity result is recorded as “Toxic”.

Take `CC1(C)CC[C@]2(C(=O)NCCNC(=O)c3cc(O)c(O)c(O)c3)[C@H](O)C[C@]3(C)C(=CC[C@@H]4[C@@]5(C)CC[C@H](O)C(C)(C)[C@@H]5CC[C@]43C)[C@@H]2C1`: the Activity result is reported as “Toxic”.

With `CC1(C)CC[C@]2(C(=O)NCCNC(=O)/C=C/c3ccc(O)cc3)[C@H](O)C[C@]3(C)C(=CC[C@@H]4[C@@]5(C)CC[C@H](O)C(C)(C)[C@@H]5CC[C@]43C)[C@@H]2C1`, the Activity entry is “Non-Toxic”.

For `CC1(C)CC[C@]2(C(=O)NCCNC(=O)c3ccc(OCc4ccccc4)cc3)CC[C@]3(C)C(=CC[C@@H]4[C@@]5(C)CC[C@H](O)C(C)(C)[C@@H]5CC[C@]43C)[C@@H]2C1`, the Activity result is listed as “Non-Toxic”.

For `C[C@H]1[C@H](C)CC[C@]2(C(=O)NCCNC(=O)c3cc(OCc4ccccc4)cc(OCc4ccccc4)c3)CC[C@]3(C)C(=CC[C@@H]4[C@@]5(C)CC[C@H](O)C(C)(C)[C@@H]5CC[C@]43C)[C@H]12`, the Activity result is “Non-Toxic”.

As to `C=C(C)[C@@H]1CC[C@]2(C(=O)NCCNC(=O)c3ccc(O)cc3O)CC[C@]3(C)[C@H](CC[C@@H]4[C@@]5(C)CC[C@H](O)C(C)(C)[C@@H]5CC[C@]43C)[C@@H]12`, the Activity result is on record as “Toxic”.

The values above are taken from ChEMBL document CHEMBL4411280, “Synthesis, structure activity relationship and in vitro anti-influenza virus activity of novel polyphenol-pentacyclic triterpene conjugates” (Eur J Med Chem, 2019).
